Bioassay records deposited in PubChem by several laboratories.
Only a selection was taken, and hits are over-represented in it overall.
CHOP inh = inhibitors of CHOP induction in ER stress response. CHO-K1 CHOP-promoter luciferase, tunicamycin-induced, 15-18 h. inhibition, % at 10 µM. 220,000 tested, 3.8% active. AID 2732;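 active = compounds that reduced the stress-induced luciferase reporter signal by more than about 70% of percent inhibition, limit read from the data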;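 also: 0% = tunicamycin plus vehicle and 100% = wells without tunicamycin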
UPR XBP1 act = activators of adaptive arm of unfolded protein response (XBP1). activation, % at 20 µM. 330,000 tested, 0.33% active. CHO-XBP1 luciferase reporter, IRE1-XBP1 UPR activation, luminescence; percent of tunicamycin response, DMSO as zero;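 active = versus positive control, 20 µM dose yields 30% or more activation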;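 also: 100% = tunicamycin at 10 µg/mL and 0% = DMSO only wells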
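Material: CHO cell line with stable XBP1 luciferase reporter; buffer or medium: F12 medium containing 10% fetal bovine serum; compound: single point, 20 µM final compound, 1% DMSO; incubation: 6 h treatment, 37 °C; measured by: glow luminescence from Steady-Glo reagent; evaluation: activation, % of tunicamycin; control set: tunicamycin high, DMSO low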
Cardio protect = protects H9c2 cardiomyocytes from peroxide injury | H2O2 injury protection, ATPLite, 2 h | 360,000 tested, 0.63% active | protection from H2O2 cell death, % at 20 µM | AID 588492;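 active = compounds giving at least 50% protection of heart cells from peroxide-induced death in the single-dose screen, raw or plate-pattern-corrected value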;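 also: 0% = DMSO wells with peroxide and 100% = DMSO wells without peroxide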
iPSC survival up = enhancers of human iPSC single-cell survival; hiPSC single-cell survival, ATPlite luminescence; 100% = ROCK inhibitor wells, 0% = DMSO; survival enhancement, % at 20 µM; 360,000 tested, 0.044% active; AID 602274; in the data active = survival enhancement above about 18%;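 also: cells exposed to compounds for 16 hours before the ATP read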
UPR CHOP act = apoptotic UPR (CHOP) activation; 330,000 tested, 0.34% active; activation, % at 10 µM; CHO-CHOP luciferase reporter, luminescence; percent of tunicamycin response over DMSO baseline;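 active = at 10 µM dose, activation of 40% or more, normalized to positive control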;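 also: 100% = tunicamycin at 10 µg/mL and 0% = DMSO alone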
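Test system: CHO CHOP reporter cells. Input: 500 CHO-CHOP cells per well. Medium: F12 with 10% FBS. Technique: luciferase luminescence. Measure: percent activation relative to tunicamycin control. Dosing: 10 µM compound, 0.5% DMSO. Timing: 16-18 h cell attachment, then 6 h compound exposure, 37 °C.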
Starred values were filed as active, the others as inactive.

Results for Cc1ccc(C(=O)CSc2nc3ccccc3c(=O)[nH]2)cc1 ?
CHOP inh: -2; UPR XBP1 act: 0; Cardio protect: 47*; iPSC survival up: 1; UPR CHOP act: -2

How did Cc1nc(N2CCOCC2)nc(OC(C)C)c1[N+](=O)[O-] do in these assays?
CHOP inh: 84*; UPR XBP1 act: 1; Cardio protect: -4; iPSC survival up: -1; UPR CHOP act: -1

Results for CCN(CC)C(=O)c1[nH]cnc1C(=O)NCC(=O)OCc1ccccc1 ?
UPR XBP1 act: 1; Cardio protect: 105*; iPSC survival up: 0; UPR CHOP act: -5

How did Cc1nn(C2CCS(=O)(=O)C2)c(C)c1CN(C)C(=O)c1ccccc1 (stereo not given) do in these assays?
UPR XBP1 act: 2; Cardio protect: -5; iPSC survival up: 0; UPR CHOP act: 2

Results for Cc1c(N=Cc2cc3c(cc2[N+](=O)[O-])OCO3)cccc1[N+](=O)[O-] ?
UPR XBP1 act: -2; Cardio protect: 72*; iPSC survival up: -1; UPR CHOP act: 0

Results for CC1(C(=O)NS(=O)(=O)C2CC2)CCCN(C(=O)c2cccc(Cl)c2)C1 (stereo not given) ?
Cardio protect: 1; iPSC survival up: 0

What do the screens show for `CCOc1ccc(-c2nnc(N3CCCCC3)c3ccccc23)cc1`?
CHOP inh: 79*; UPR XBP1 act: 1; Cardio protect: -10; iPSC survival up: -2; UPR CHOP act: 1

How did NC(=O)CC(NC(=O)Cc1ccc(Br)cc1)c1ccc(NCC2CC2)c([N+](=O)[O-])c1 (stereo not given) do in these assays?
CHOP inh: 77*; UPR XBP1 act: -3; Cardio protect: -6; iPSC survival up: -3; UPR CHOP act: -2

What do the screens show for `COc1ccc(-c2csc(NC(=O)Nc3ccccc3)n2)cc1`?
UPR XBP1 act: -2; Cardio protect: -2; iPSC survival up: 0; UPR CHOP act: 4

Results for CC(=O)N1CCC(C(=O)c2ccc(Cl)cc2)CC1 ?
CHOP inh: 89*; UPR XBP1 act: -3; Cardio protect: 0; iPSC survival up: 1; UPR CHOP act: -2

How did CN(C)CCN1CCN(C2CN(Cc3ccc([N+](=O)[O-])cc3)S(=O)(=O)C2)CC1 (stereo not given) do in these assays?
Cardio protect: 3; iPSC survival up: -1

What do the screens show for `COc1ccnc(Oc2ccc(F)cc2)c1C(=O)N/C=N/OCc1ccc(F)cc1Cl`?
CHOP inh: 37; UPR XBP1 act: -2; Cardio protect: 28; iPSC survival up: 1; UPR CHOP act: -3

What do the screens show for `Cc1cccc(N2CCN(C(=O)Cn3sc4nc(C)cc(C)c4c3=O)CC2C)c1` (stereo not given)?
CHOP inh: 99*; UPR XBP1 act: -4; Cardio protect: -32; iPSC survival up: -1; UPR CHOP act: 22

What do the screens show for `C[C@@H]1CN([C@H](C)CO)C(=O)CCCn2nncc2CO[C@H]1CN(C)C(=O)c1ccc2ccn(C)c2c1`?
Cardio protect: 0; iPSC survival up: -1

What do the screens show for `CC(C)c1ccc(NC(=O)CSc2nc(=O)[nH]c3c2CCCC3)cc1`?
UPR XBP1 act: 0; Cardio protect: -8; iPSC survival up: 1; UPR CHOP act: 1

How did COc1ccc(OC)c(NC(=O)c2c(NC(=O)CNCc3ccco3)sc3c2CCC3)c1 do in these assays?
CHOP inh: -24; UPR XBP1 act: 5; Cardio protect: 1; iPSC survival up: 0; UPR CHOP act: 1

How did COc1cc(F)ccc1-c1csc(C(NC(C)=O)c2ccc(F)c(F)c2)n1 (stereo not given) do in these assays?
Cardio protect: -4; iPSC survival up: 0

Results for O=C1NC(C2CC3C=CC2C3)Nc2ccccc21 (stereo not given) ?
Cardio protect: 6; iPSC survival up: -2

How did CCC(CC)C(=O)OCC(=O)NC12CC3CC(CC(C3)C1)C2 do in these assays?
CHOP inh: 33; UPR XBP1 act: -2; Cardio protect: 2; iPSC survival up: 3; UPR CHOP act: -1

How did O=C1N=c2ccccc2=C1c1sc(Nc2ccc(O)cc2)nc1O do in these assays?
CHOP inh: -22; Cardio protect: -1; iPSC survival up: 1

Results for CC1(C(=O)NC2CCCC2)CCC(=O)N1CCCn1ccnc1 (stereo not given) ?
Cardio protect: 6; iPSC survival up: 0

Results for N#Cc1nnn2c1nc(N)c1c(Cl)cccc12 ?
Cardio protect: -3; iPSC survival up: 0

How did Cc1ccc2nc(NC(=O)CCCc3nc4ccccc4s3)sc2c1 do in these assays?
CHOP inh: 66; UPR XBP1 act: 0; Cardio protect: -12; iPSC survival up: 4; UPR CHOP act: 4

Results for Cn1c2ccccc2c(=O)c2ccc(NCc3ccc4c(c3)OCO4)cc21 ?
Cardio protect: 71*; iPSC survival up: -2

What do the screens show for `CCCc1nc2c(Cl)cc(C(F)(F)F)cn2c1Cc1ccc(OC)cc1C`?
iPSC survival up: 0

What do the screens show for `CCOC1CCCc2oc(-c3ccsc3)c(-c3cnc(OC)nc3)c21` (stereo not given)?
iPSC survival up: 0

How did Clc1cccc(Cl)c1Cn1cnc2c(N3CCCCCC3)ncnc21 do in these assays?
CHOP inh: 76*; UPR XBP1 act: 11; Cardio protect: -12; iPSC survival up: -1; UPR CHOP act: 1

How did Cc1cc2nc(-c3ccc(Cl)cc3)c(Cc3ccsc3)n2c(C)c1Br do in these assays?
iPSC survival up: -1

How did COc1cc(OC)c(/C=C2\C(=O)Nc3ccccc32)c(OC)c1 do in these assays?
UPR XBP1 act: -1; UPR CHOP act: -2

Results for CC(C)C[C@@H]1CN(CCCC[C@H]2CNC(=O)C(=O)N2CCC2CCCCC2)C(=O)C(=O)N1CCc1ccc(O)cc1 ?
iPSC survival up: 1

Results for CCOc1cccc(-c2cc(-c3n[nH]c(=S)n3CC)c3ccccc3n2)c1 ?
CHOP inh: 87*; UPR XBP1 act: 4; Cardio protect: -1; iPSC survival up: -3; UPR CHOP act: 2

What do the screens show for `Cc1[nH]n(-c2cccc3ccccc23)c(=O)c1/C=N/NC(=O)c1cccc([N+](=O)[O-])c1`?
CHOP inh: 39; UPR XBP1 act: -2; Cardio protect: 56*; iPSC survival up: 0; UPR CHOP act: 1

How did CC(C)(C)NC(=O)NC(=O)COC(=O)COc1ccc2c(c1)CCC2 do in these assays?
CHOP inh: 85*; UPR XBP1 act: -2; Cardio protect: -4; iPSC survival up: -1; UPR CHOP act: -1

Results for Cc1ccc(C(O)(c2ccccc2)c2ccccc2C(C)N(C)C)c(C)c1 (stereo not given) ?
CHOP inh: 96*; UPR XBP1 act: 1; Cardio protect: -19; iPSC survival up: -2; UPR CHOP act: 0

Results for CC(C)CCNC(=O)c1onc(CSc2ccc(F)cc2)c1C(=O)NCCC(C)C ?
UPR XBP1 act: -5; Cardio protect: -9; iPSC survival up: 21*; UPR CHOP act: -1
